Here are results for 48 sequences from the EternaBench riboswitch data.

The test system of this data set is MS2 coat protein. The data set is described as follows: apparent Kd, MS2 coat protein; higher = weaker binding; RNA-MaP array; FMN 200 µM where present. A digest of the protocol:
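The apparent Kd is the median of filtered binding-curve fits, one per cluster, to green signal normalised to red-channel RNA signal and control-cluster median Fmax. The clusters were on Illumina sequencing chips, and stalled E. coli RNA polymerase had transcribed the designs on them. Titration used SNAP-549-labelled MS2 coat protein from 0.7 or 1.5 nM, doubling to 3 µM, without and then with constant ligand, in 100 mM Tris-HCl pH 7.5, 80 mM KCl, 4 mM MgCl2, BSA, DTT, yeast tRNA and Tween-20.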

Where [1] appears, read: designed as: OFF switch for flavin mononucleotide, no ligand.
Where [2] appears, read: ligand present: flavin mononucleotide, designed as: OFF switch for flavin mononucleotide.
Where [3] appears, read: designed as: ON switch for flavin mononucleotide, no ligand.
The mark [4] stands for this setting: ligand present: flavin mononucleotide, designed as: ON switch for flavin mononucleotide.

In general, apparent Kd refers to the concentration giving half-maximal binding under the conditions of the assay. Turning to “ACAUUAAGUGCAGGAUAUGCCAACCUGGGUUCGGUAGAAGGGCACAUGAGGAUCACCCAUGUAGCGGUGGGUUGGGCCAAGGUU”, the “apparent Kd” value reads like this: under setting [1], 13.3 nM; under setting [2], 35.6 nM.

“UUAUUAUAUGUAGGAUAUGCAUAUUAUUAUUGUGCAGAAGGACAUGAGGAUCACCCAUGUAUACUAUUAUUAUAUAUUAUAUAU”: the “apparent Kd” value came to 10.8 nM under setting [1] and 13.6 nM under setting [2].

As for “UGUCUAUUUGAAGGAUAUCUAAGCAUAAACCGGAGAGAAGGUCAAUUAUACAUGAGGAUCACCCAUGUUGAGAUUGAUGGGUUU”, the “apparent Kd” value is, setting by setting: under setting [1], 16.2 nM; under setting [2], 18.4 nM.

As to “UUGGUUCUCGUAGGAUAUGUAGGAUAUGCCUACAUGAGGAUCACCCAUGUUCGCAUGGCAGAAGGACAGAAGGACGAUCACCAU”, the “apparent Kd” value under setting [3] is 378 nM and the “apparent Kd” value under setting [4] worked out at 17.3 nM.

With “UUAAAUCAUGUAGGAUAUGCAUGGCGAAGCUACGCAGAAGGACAUGAGGAUCACCCAUGUUAUAGCGUCUGAGAACAGAUGCAA”, the “apparent Kd” value under setting [1] was 82.8 nM and the “apparent Kd” value under setting [2] worked out at 264 nM.

As for “UGUCGGAGCAUAGGAUAUUACAUGAGGAUCACCCAUGUAUGAACCAAUAGCUGGAAACAGCAAUGUAAGAAGGCUGCUCCGACA”, the “apparent Kd” value by setting is: under setting [1], 5.16 nM; under setting [2], 8.98 nM.

As to “AAGUAGAUCCGAGGAUAUACAUAGCGGAAACGCAACAUGAGGAUCACCCAUGUAGAAGGCGGAUCUACAGGUACUAAAGUACCA”, the “apparent Kd” value runs as follows: under setting [1], 7.77 nM; under setting [2], 13.5 nM.

On to “GGACCGCUUAGAAUUAGCGGCCGGCAGGAUAUGACAUGAGGAUCACCCAUGUGAACUCCAUUGGGUCAGAAGGGCCACGACACA”, for which the “apparent Kd” value reads like this: under setting [1], 23.9 nM; under setting [2], 86.4 nM.

On to “AUAAAUCAUGUAGGAUAUGCGUGGCGAAGCUAUGCAGAAGGACAUGAGGAUCACCCAUGUUUUUCCGUCUGCGUACAGACGGAA”, for which the “apparent Kd” value was found to be 308 nM under setting [1] and 147 nM under setting [2].

Turning to “GUUUAGUGAGGAUAUGUGGCGUGGAUCGAGCGCGGUCGGCUACAGAAGGCACAUGAGGAUCACCCAUGUUUCUC”, the “apparent Kd” value reads like this: under setting [1], 106 nM; under setting [2], 280 nM.

“CUUUUGUGAGGAUAUUAGUAGUAAAUAAAUAAAAUUACUACUGAGAAGGUACAUGAGGAUCACCCAUGUUCCUC”: the “apparent Kd” value by setting is: under setting [1], 14.8 nM; under setting [2], 19.3 nM.

Take “GCAUCACAUGAGGAUCACCCAUGUCUUCGGAGUCGAGGAUAUGGUCACUGUAAACAGUGGCCAGAAGGCGAGAUGC”: the “apparent Kd” value under setting [3] turned out to be 48.1 nM and the “apparent Kd” value under setting [4] stood at 31.6 nM.

For “GCACUUAGAGAUUUACCGUUACUAACAUGAGGAUCACCCAUGUAGGAUAUGCUAAUAGUAUUGAAGCAGAAGGACACUAAGUGC”, the “apparent Kd” value is, setting by setting: under setting [1], 5 nM; under setting [2], 5.18 nM.

Regarding “AACAAACAUGAGGAUCACCCAUGUGAGGAUAUCGGAUGUACAGCGCAAUUAGAAUUAACGAGAAGGCACACUUA”, the “apparent Kd” value reads like this: under setting [1], 30.6 nM; under setting [2], 29.1 nM.

For “GGUACACAUGAGGAUCACCCAUGUCAGGAUAUCUGGAUACUCUUUAUUUUAGAUAUCCAGAGAAGGGACGUGCC”, the “apparent Kd” value amounted to 30.8 nM under setting [1] and 40.9 nM under setting [2].

In the case of “GUCAGCUCGUGAGGAUAUACAUAAUAUCAAGAUCACAUGAGGAUCACCCAUGUAGAAGGCACGAGCUGAUAAGCACGAAAGUGC”, the “apparent Kd” value is, setting by setting: under setting [1], 12.1 nM; under setting [2], 102 nM.

Take “ACCUUACUGGUCAGGAUAUACAGUCUUUGGUGGGUGUAGAAGGGACAUGAGGAUCACCCAUGUAGGUUGCAGCA”: the “apparent Kd” value worked out at 175 nM under setting [1] and 153 nM under setting [2].

Regarding “UUGGACGUCGUAGGAUAUGUAGGCUAUUCCUACAUGAGGAUCACCCAUGUUGACAUGGAAGAAGGACAGAAGGACGAUGUCCAU”, the “apparent Kd” value under setting [3] worked out at 30.4 nM and the “apparent Kd” value under setting [4] is 3.85 nM.

As for “CUUCAGUCACAGGAUAUGCUCAUCUAAUGAUGAGCAGAAGGGUGAACAUGAGGAUCACCCAUGUUUACGGUGGU”, the “apparent Kd” value came out at 621 nM under setting [1] and 487 nM under setting [2].

Take “GUUUAGUGAGGAUAUGUGGCUUCGAUCGUGCGCGGUCUGCUACAGAAGGCACAUGAGGAUCACCCAUGUUUCUC”: the “apparent Kd” value under setting [1] was found to be 173 nM and the “apparent Kd” value under setting [2] stood at 527 nM.

On to “AAAACAGUGUAGGAUAUGGCUGGGCUGAAAAUGCUAGAAGGACACACAUGAGGAUCACCCAUGUGACUUCGUGC”, for which the “apparent Kd” value is, setting by setting: under setting [1], 13.8 nM; under setting [2], 15.5 nM.

Consider “AUAUUGUGAGGAUAUGAACUUAGAAUCGAAAGAUACUAAGUUCAGAAGGCACAUGAGGAUCACCCAUGUUUCUC”, for which the “apparent Kd” value by setting is: under setting [1], 86 nM; under setting [2], 875 nM.

In the case of “CAACUGAGCGUAAAUUACCUGAACAUGAGGAUCACCCAUGUGGAGGAUAUUGACUUAGCAAAACUCGAGAAGGCCACUGGGAUG”, the “apparent Kd” value was determined as 39 nM under setting [1] and 18.2 nM under setting [2].

Consider “GCCGAACAUGAGGAUCACCCAUGUCCGGGUAGUCAAGGAUAUGGGUAGGCAAUGCCGUGGCCAGAAGGUGGCUAUC”, for which the “apparent Kd” value runs as follows: under setting [3], 97.6 nM; under setting [4], 30.9 nM.

Consider “AGGAGAAAUGUAGGAUAUGUAUAUAUAUAUGGGCAAAGCGCAUAUAUAUAUACAGAAGGACAUGAGGAUCACCCAUGUUUCCCU”, for which the “apparent Kd” value reads like this: under setting [1], 11.4 nM; under setting [2], 13.5 nM.

Regarding “UGUUGUAUUACAGGAUAUCUAUUGUUUUAAUUUAGAGAAGGGUAUUCACAUGAGGAUCACCCAUGUAUAUACGAGGAAGUUGUG”, the “apparent Kd” value under setting [3] turned out to be 54 nM and the “apparent Kd” value under setting [4] is 61 nM.

Take “UGGUUUGGGCUAGAUGCACAGACAUGAGGAUCACCCAUGUCUGAGGAUAUGCGUCAACAUAGGCAGCAGAAGGCAGACACUCGC”: the “apparent Kd” value reads like this: under setting [1], 15 nM; under setting [2], 22.2 nM.

As to “GUUGCACAAAUUAACAUGAGGAUCACCCAUGUCAAAAGACAUGAGGAUAUGGAUCUGAAGAAGAUCCAGAAGGCAUAGUGCUAA”, the “apparent Kd” value runs as follows: under setting [3], 370 nM; under setting [4], 23.7 nM.

On to “UCCAAAUCGUAGAAGGGUGACAUGAGGAUCACCCAUGUGCAGCAACCGUGAACGGCCAUGCUGCCACAGGAUAUACGAUGGAGU”, for which the “apparent Kd” value is, setting by setting: under setting [3], 14.1 nM; under setting [4], 29.8 nM.

As for “UGAAAUAGAGGAUAUACAUGAGGAUCACCCAUGUGAUCCUCCGGAGUAGGCCGUUUAUGUAGAAGGCUGAUGAA”, the “apparent Kd” value by setting is: under setting [1], 48.9 nM; under setting [2], 48.3 nM.

Turning to “UGGUGACGUUUCUUCUCGACAUGAGGAUCACCCAUGUAGACAGAGGAUAUCCGAGUUGCCAAUAUGGAGAAGGCUGACUGCGAA”, the “apparent Kd” value is 6.6 nM under setting [1] and 8.32 nM under setting [2].

Take “AACCUAUUACAGAAGGCCAGCUACAUGAGGAUCACCCAUGUCGAGUCAUGGAGGAUAUGUAGUAAUUUGCCCGCGGGCGAGUAC”: the “apparent Kd” value under setting [3] was determined as 31.3 nM and the “apparent Kd” value under setting [4] was 5.78 nM.

As to “CGGGAGGAAGGAUAUACACGGCCUCCUAGAAUAAAUCCUGGACAUGAGGAUCACCCAUGUAGAAGGUCCACCGA”, the “apparent Kd” value is, setting by setting: under setting [1], 18.9 nM; under setting [2], 24.4 nM.

Take “AAGUAGGAAGGAUAUACAUGGAUAUACAUUCAUGUGGACCUACAUGAGGAUCACCCAUGUAGAAGGUCCUAAUA”: the “apparent Kd” value amounted to 18.1 nM under setting [1] and 12.1 nM under setting [2].

With “GUAUUUAGAUAAGGAUAUAAGUCUAUGACAUGAGGAUCACCCAUGUGUGUUUUAGAAGGUAUUUGGGUAAUAUUGUUACAGUAA”, the “apparent Kd” value is, setting by setting: under setting [3], 29.6 nM; under setting [4], 21.3 nM.

As for “AAGAAACAUGAGGAUCACCCAUGUCAGGAUAUGCAAAACUGACGAAAGUCAGAAGAAAGCAGAAGGGACUAGAA”, the “apparent Kd” value was 59.8 nM under setting [1] and 79.7 nM under setting [2].

Regarding “UUUCCUGGAGGAUAUACAUGAGGAUCACCCAUGUGGUUCGGAUUAAGCGGCUUACGCGGUAGAAGGUUAGACUU”, the “apparent Kd” value by setting is: under setting [1], 108 nM; under setting [2], 85.1 nM.

“ACAUGAUCAGGAUAUACAUGAGGAUCACCCAUGUUUAUCAAAAAAAGGCUUUCAUCAUGUAGAAGGGAUCUUGU”: the “apparent Kd” value came out at 20.4 nM under setting [1] and 65.7 nM under setting [2].

Turning to “GGGUAGAUCGGAGGAUAUCAUGUAAAUACAUGAGGAUCACCCAUGUCGAUGGAGACAUCGGAGAUUGAGAAGGCCGAUGUACCG”, the “apparent Kd” value runs as follows: under setting [3], 166 nM; under setting [4], 8.4 nM.

With “UAUUAGUAAGGAUAUCUCGUCAUGGACGUGAGUCCAUGACGAGAGAAGGUACAUGAGGAUCACCCAUGUUCAUU”, the “apparent Kd” value by setting is: under setting [1], 15.9 nM; under setting [2], 18.3 nM.

Consider “AUGAUACAUGAGGAUCACCCAUGUCACCUCACACGAGGAUAUCUGAAUCGAUUAGAUUACGGAGAAGGCGUGGAAA”, for which the “apparent Kd” value by setting is: under setting [3], 66.8 nM; under setting [4], 20.8 nM.

As to “UUACUACAUGAGGAUCACCCAUGUCAGGAUAUUGGAUAUGCCUUGGAAUACGUGUUUACAAGAAGGGACUAUAU”, the “apparent Kd” value was 23.4 nM under setting [1] and 21.4 nM under setting [2].

On to “AGCUACGUUUCGUAGCAGUGUCAUCGAGAAGGCCCUGACAUGAGGAUCACCCAUGUUGUUACAUGGGAGGAUAUCGAUGAUACG”, for which the “apparent Kd” value is 12.2 nM under setting [3] and 4.68 nM under setting [4].

Consider “GCACGGUAAGUGAGGAUAUACCUCUGGAUACAGAGGUAGAAGGCACAUGAGGAUCACCCAUGUCUAAGCCGUGC”, for which the “apparent Kd” value runs as follows: under setting [1], 17.1 nM; under setting [2], 24.1 nM.

On to “AGGUAACAUGAGGAUCACCCAUGUCAGGAUAUCAUGAAGAGUAGAUUAGAGGAGAGGUUGAGAAGGGACUAUAU”, for which the “apparent Kd” value under setting [1] came out at 59.9 nM and the “apparent Kd” value under setting [2] amounted to 35.3 nM.

On to “GUAGCAUACCGAGGAUAUUCAUACCGAAAACGGACAUGAGGAUCACCCAUGUGGCGAAAGCCUUGGGAGAAGGCGGAAUGCUAC”, for which the “apparent Kd” value under setting [3] is 592 nM and the “apparent Kd” value under setting [4] was 26.2 nM.

For “AAGAUGCGGAUAGGAUAUGGAGAGAAAGAAAGACCAGAAGGAUUGGUCAUAUAACAUGAGGAUCACCCAUGUAUAUGUUGUGAA”, the “apparent Kd” value under setting [1] is 19.9 nM and the “apparent Kd” value under setting [2] is 16.6 nM.

Consider “GCUCGAUGCGCUGAGCACAUGAGGAUCACCCAUGUAAAAUAUCAGGAUAUUUACGUGCUUUAUGUAGAGAAGGGAUUAUCGAGC”, for which the “apparent Kd” value came to 101 nM under setting [3] and 41.4 nM under setting [4].
